Assay results taken from ChEMBL document CHEMBL4513216, “Probing the Open Global Health Chemical Diversity Library for Multistage-Active Starting Points for Next-Generation Antimalarials” (ACS Infect Dis, 2020).

Experiment: Toxicity liver stage against HepG2, at 10uM
Format: cell-based
Parameters: test concentration 10 uM, cell line HepG2-A16-CD81EGFP
Settings: human, HepG2-A16-CD81EGFP cells; read-out: INHIBITION
Outline: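 Uninfected HepG2-A16-CD81EGFP cells, 3 × 10^3 per well, 1536-well, plated on prespotted compound at 10 μM final, parasite-free screening media added to match infected plates; puromycin 10 μM positive, DMSO 0.5% negative; run in parallel with 48 h PbLuc assay at 37 °C, 5% CO2; viability by CellTiter-Glo luminescence, normalized to controls.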
For `CS(=O)(=O)c1nccn1Cc1ccc(F)cc1Cl`, the cytotoxicity at 10 µM was -4.99%.
Compound `CC(C)(C)C(=O)N1CCN(C(=O)Nc2cnn(CC(F)F)c2)CC1` has a cytotoxicity at 10 µM of 9.62%.
With `COCC(=O)NCCc1ccc(Cl)s1` the cytotoxicity at 10 µM was 13.4%.
Compound `Cc1cc(CCC(=O)N2CC[C@H](O)C2)ccc1Br` has a cytotoxicity at 10 µM of 2.35%.
In the case of `COCCCNC(=O)COc1ccccc1C(F)(F)F`, the cytotoxicity at 10 µM is reported as 14.7%.
`CCn1nc2c(cc1=O)CN(Cc1nc3ccccc3c(=O)[nH]1)CC2` showed a cytotoxicity at 10 µM of -4.71%.
Compound `CC(C)NC(=O)N1CCC2(CC(=O)N(c3ccccc3)C2)C1` (stereo unspecified) has a cytotoxicity at 10 µM of -2.59%.
Compound `CC(=O)NCC(=O)N1Cc2nccn2CC(CN2CCCC2)C1` (stereo unspecified) has a cytotoxicity at 10 µM of 2.34%.
`Cc1occc1C(=O)N1CCc2c(COCC3CC3)cncc2C1` gave a cytotoxicity at 10 µM of -0.799%.
`C/C=C(\C)CN1CCC2(CCC(=O)N2OCc2ccccc2F)CC1` gave a cytotoxicity at 10 µM of 5.24%.
In the case of `COc1cccc(Cl)c1C(C(=O)O)N1CCC(O)(c2cccnc2)CC1` (stereo unspecified), the cytotoxicity at 10 µM is reported as 6.03%.
Work on `COc1ccc(CC(=O)N2CC[C@@]3(O)CCNC[C@H]3C2)c(OC)c1` yielded a cytotoxicity at 10 µM of 4.26%.
In the case of `CCCN(Cc1cccnc1)C(=O)C1CCN(Cc2ccco2)CC1`, the cytotoxicity at 10 µM is reported as 0.376%.
With `OCCCN1CCc2onc(C(c3ccccc3)c3ccccc3)c2C1` the cytotoxicity at 10 µM was -5.51%.
Work on `CCOc1ccc(CN2CC[C@@](C)(O)[C@@H](Cc3ccccc3)C2)cn1` yielded a cytotoxicity at 10 µM of -2.02%.
Work on `COCCc1ncc(-c2c(C#N)c(N)nc3c2CCc2[nH]ccc2-3)cn1` yielded a cytotoxicity at 10 µM of -0.508%.
For `CC(C)c1nccn1C(C)C(=O)NC1CCOCC1` (stereo unspecified), the cytotoxicity at 10 µM was -2.07%.
Work on `CC(C)Oc1cccc(F)c1C(C(=O)O)N1CCCN(C)CC1` (stereo unspecified) yielded a cytotoxicity at 10 µM of 0.992%.
Work on `CN1CCC2(CCN(S(=O)(=O)c3ccc(-c4cnco4)s3)CC2)C1` yielded a cytotoxicity at 10 µM of -0.0395%.
With `CCc1c(C)sc2ncnc(N3CC[C@@H](N4CCC(O)CC4)[C@H](O)C3)c12` the cytotoxicity at 10 µM was 6.96%.
With `CN(C)CCn1ccnc1C1CCCN(c2cc(N)ncn2)C1` (stereo unspecified) the cytotoxicity at 10 µM was -7.76%.
`Cn1ccnc1C1CCN(CCN2CCOCC2)CC1` gave a cytotoxicity at 10 µM of 4.69%.
Work on `CC1CN(c2ccccc2Cl)C(=O)CN1C(=O)c1c[nH]c(=O)c(Cl)c1` (stereo unspecified) yielded a cytotoxicity at 10 µM of 0.345%.
In the case of `COCCCn1cnnc1CNc1cc(C)nc2ccnn12`, the cytotoxicity at 10 µM is reported as -7.79%.
For `CCN1CCCC1Cn1ccc2c(OC)c(OC)ccc2c1=O` (stereo unspecified), the cytotoxicity at 10 µM was -2.78%.
With `NC(=O)[C@@H]1CCCN1C(=O)c1csc(-c2ccc(C(F)(F)F)cc2)n1` the cytotoxicity at 10 µM was -2%.
Work on `CN(Cc1ccccc1)c1cnn(CC2CCCCO2)c(=O)c1` (stereo unspecified) yielded a cytotoxicity at 10 µM of 0.992%.
For `O=C([C@H](O)c1ccccc1)N1CCN(c2cccc(Cl)c2)C(=O)C1`, the cytotoxicity at 10 µM was -6.17%.
`CC(=O)c1c(C)nn(CC(=O)N2Cc3cnc(CC(C)C)nc3C2)c1C` showed a cytotoxicity at 10 µM of 3.75%.
In the case of `Cc1cc2nc(C(C)C)cc(N3CCSCC3)n2n1`, the cytotoxicity at 10 µM is reported as 3.24%.
In the case of `Cc1cc(C)n(CCCN(C)c2cc(N(C)C)ncn2)n1`, the cytotoxicity at 10 µM is reported as 3.85%.
With `N#Cc1cc2c(=O)n(CC(O)C(F)(F)F)ccc2[nH]c1=O` (stereo unspecified) the cytotoxicity at 10 µM was -1.99%.
`COc1cc(CN2CCCC(Nc3cccc(F)c3)C2)cc(OC)c1O` (stereo unspecified) showed a cytotoxicity at 10 µM of 1.66%.
`NC(=O)NCC(=O)N1CCC2(CC1)c1ccccc1CC2O` (stereo unspecified) showed a cytotoxicity at 10 µM of 4.22%.
`Cn1c(=O)c2cc(C(=O)NCCOCC(F)(F)F)ccc2n(C)c1=O` gave a cytotoxicity at 10 µM of -13.9%.
Compound `O=C(CC1CCCC1)N1CCCC(c2n[nH]c3nccnc23)C1` (stereo unspecified) has a cytotoxicity at 10 µM of -2.6%.
In the case of `CN(Cc1ccc2c(c1)OCO2)C(=O)NCCc1cnn(C)c1`, the cytotoxicity at 10 µM is reported as -2.69%.
In the case of `O=C(NCCCn1ccnc1)N1CCCC1c1ccsc1` (stereo unspecified), the cytotoxicity at 10 µM is reported as -6.04%.
In the case of `c1cnn(CC2CCCN2Cc2cn3ccsc3n2)c1` (stereo unspecified), the cytotoxicity at 10 µM is reported as -10.2%.
Work on `COc1ccccc1CNC(=O)N1CCCC(c2nncn2C)C1` (stereo unspecified) yielded a cytotoxicity at 10 µM of -6.51%.
Compound `CC(C)c1noc(C(C)N2CCN(Cc3ccccc3C#N)CC2)n1` (stereo unspecified) has a cytotoxicity at 10 µM of -8.13%.
Work on `CC(C)Cc1noc(CN2CCOC(Cn3cncn3)C2)n1` (stereo unspecified) yielded a cytotoxicity at 10 µM of -2.58%.
With `CCc1nc(CC(=O)N2CCOCC2c2ncon2)cs1` (stereo unspecified) the cytotoxicity at 10 µM was -2.58%.
`Cc1cnc(CN2CCCC(c3cc(C(N)=O)[nH]n3)C2)o1` (stereo unspecified) showed a cytotoxicity at 10 µM of -9.14%.
With `Cc1ccc(CCN2CCC(N(C)Cc3noc(C4CC4)n3)C2)cc1` (stereo unspecified) the cytotoxicity at 10 µM was -8.31%.
`COc1ccnc(C(=O)N2CCCC(c3noc(C)n3)C2)c1` (stereo unspecified) showed a cytotoxicity at 10 µM of -4.64%.
In the case of `FC(F)(F)Cc1noc(CN2CCCC2c2noc(C3CC3)n2)n1` (stereo unspecified), the cytotoxicity at 10 µM is reported as -2.7%.
`Cc1cc2c(cc1CNC(Cc1cccs1)c1nccs1)OCO2` (stereo unspecified) gave a cytotoxicity at 10 µM of 6.76%.
Compound `CC(C)N1CCC2(CC1)C(=O)N(c1cccnc1)c1c(F)cccc12` has a cytotoxicity at 10 µM of 7.13%.
`Cc1c(C2CCCN(C(=O)C3CC3)C2)n2c(nc1=O)CCC2` (stereo unspecified) gave a cytotoxicity at 10 µM of -1.85%.
Compound `CN(Cc1ccco1)C1COC2(CCN(Cc3nccs3)CC2)C1` (stereo unspecified) has a cytotoxicity at 10 µM of 2.93%.
`c1cnc(-c2noc(C3CN(Cc4ccsc4)C3)n2)cn1` gave a cytotoxicity at 10 µM of 0.435%.
For `CCCS(=O)(=O)N1Cc2ccnn2CC(c2nc(C)no2)C1` (stereo unspecified), the cytotoxicity at 10 µM was 5.98%.
`CNC(=O)CCc1cc(C2CCNCC2)nc(C)n1` gave a cytotoxicity at 10 µM of -6.41%.
Compound `O=S(=O)(c1cccs1)N1CC[C@H](O)[C@@H]1Cc1ccncc1` has a cytotoxicity at 10 µM of 3.19%.
In the case of `CCOc1ccc(CN2CCc3nc4ccsc4c(=O)n3CC2)cc1`, the cytotoxicity at 10 µM is reported as -6.74%.
